In the library only some 2.6% were active in any assay of this set; here they are far more common.
AF4-AF9 inh = inhibitors of AF4 peptide binding to AF9, primary screen, biochemical, AlphaScreen, biotin-AF4 peptide, FLAG-AF9, single point. Protein AF-9 (Homo sapiens), P42568. inhibition, % at 10 µM. 0.47% of 350,000 active;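 active = every replicate reaching a set inhibition limit, whatever the replicate mean, cut at about 25% in these data; inconclusive = mean inhibition reaches that limit but some replicates miss it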;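 note: 0% = plate neutral control median and 100% = total signal loss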
Target sequence (P42568 whole entry, looked up): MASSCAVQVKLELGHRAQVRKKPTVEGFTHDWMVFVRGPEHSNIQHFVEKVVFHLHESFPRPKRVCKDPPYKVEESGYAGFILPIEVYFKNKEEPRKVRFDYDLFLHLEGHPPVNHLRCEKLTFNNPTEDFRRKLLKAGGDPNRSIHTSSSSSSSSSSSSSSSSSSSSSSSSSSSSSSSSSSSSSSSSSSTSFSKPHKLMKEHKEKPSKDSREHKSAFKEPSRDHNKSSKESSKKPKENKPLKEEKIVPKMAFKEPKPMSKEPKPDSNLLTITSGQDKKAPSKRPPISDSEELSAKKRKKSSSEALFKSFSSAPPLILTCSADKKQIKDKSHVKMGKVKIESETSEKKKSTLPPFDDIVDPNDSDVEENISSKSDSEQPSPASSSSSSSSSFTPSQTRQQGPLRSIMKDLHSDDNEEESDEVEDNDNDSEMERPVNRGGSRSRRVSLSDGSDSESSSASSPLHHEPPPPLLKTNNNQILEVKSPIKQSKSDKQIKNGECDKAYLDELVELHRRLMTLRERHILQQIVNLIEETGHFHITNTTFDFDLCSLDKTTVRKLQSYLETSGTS
GSIS activator = GLuc luminescence reporter in INS-1E cells, primary screen for activators of glucose-dependent secretion of insulin | AID 743287, 2014 | INS-1E GLuc reporter insulin secretion, 2-3 h | 0.61% of 370,000 active | activation, % at 16.6 µM;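 active = lowest replicate activation of at least 40%, so every replicate reaches that level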;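 note: 0% = median of neutral control wells and 100% = median of IBMX positive control wells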
E-sel inducer = E-selectin induction in HUVECs, primary screen, imaging, HUVEC, immunofluorescence imaging, single point; P16581; 0.37% of 260,000 active; normalized: neutral wells 0, TNF-alpha wells 100; activation, % at 7.58 µM; AID 686992, 2013;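 active = mean E-selectin-positive cell signal at least 10% of the positive control, reached in at least 60% of replicates, without over 20% cell loss; inconclusive = no rule given, readout overlaps actives, possibly toxicity-flagged; inactive = the rest, including those meeting only one limit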
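assay system = HUVEC, human umbilical vein endothelial cells | input = 3,000 HUVEC seeded per well | medium = EGM-2 growth medium on 0.1% gelatin-coated wells | dosing = one compound dose added by pin transfer | signal = immunofluorescence imaging | read-out basis = % PE-positive cells | control set = TNF-alpha, DMSO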
RAD54 branch = inhibitors of human RAD54 branch migration, primary screen, biochemical, fluorescence, single point. RAD54 Holliday junction branch migration, FAM/BHQ fluorescence. inhibition, % at 10.4 µM. 0.14% of 360,000 active. AID 602329, 2012;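 active = mean normalized replicate activity at least 40 and at least half of replicates scoring 40 or more; inconclusive = only one of the two criteria met; inactive = mean below 40 and under half of replicates reaching 40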;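 note: 0% = median of neutral control wells and 100% = median of positive control wells; inhibitors cause a drop in the FAM fluorescence signal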
rRNA inh HTS = reduced GFP signal of wild-type E. coli, primary screen, bacterial rRNA inhibitor project, GFP/RFP fluorescence, OD600, single point. E. coli WT GFP vs humanized-ribosome RFP mutants, 24 h; stronger effect = lower value; DMSO median 0, no signal -100. GFP signal change (wild-type ribosome), % (test concentration not listed). 1.6% of 350,000 active. AID 720706, 2013;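 active = significant combined selectivity score with lowered wild-type GFP, culture density cut under 30%, mutant RFP and density less affected; inactive = any of these conditions unmet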
RAD52 anneal inh = RAD52 DNA annealing inhibitors, primary screen, biochemical, FRET, single point, set 2; recombinant RAD52 DNA annealing, FRET fluorescence; AID 651710, 2012; 0.46% of 360,000 active; DNA repair protein RAD52 homolog (Homo sapiens), P43351; inhibition, % at 18.7 µM;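 active = every replicate showing at least 50% inhibition; inconclusive = mean inhibition at least 50% but not in every replicate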
AID977621 = growth inhibition of wild-type GFP E. coli, dose response, H69 mutant RFP, cherry-pick; shares compounds with rRNA inh HTS; E. coli wild-type GFP strain growth, fluorescence, 24 h; activity change, negative = inhibition at 50 µM; 1,900 tested, under 10 active;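 active = Wild-type ribosome reporter drop at least double the humanized mutant ribosome reporter drop, growth loss under a set limit; inconclusive = no clear call, values can overlap the other calls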;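 note: wild-type GFP and H69 mutant RFP strains grown together 50/50 in each well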
AID977628 = E. coli growth inhibition, wild-type GFP versus h24 humanized RFP strain, dose response, h24 mutant RFP vs wild-type GFP, cherry-pick. shares compounds with rRNA inh HTS. E. coli WT GFP strain growth, fluorescence, 24 h. activity change, negative = inhibition at 50 µM. 1,900 tested, under 10 active. AID 977628, 2014;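 active = compound lowering the normal-ribosome reporter at least twice as much as the humanized-ribosome reporter, growth loss under a set limit; inconclusive = no clear call, values can overlap the other calls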;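 note: wild-type GFP and h24 humanized RFP strains co-cultured 1 to 1 per well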
Active calls of the source: *; ! = not active in a repeat.

What do the screens show for `O=C(Nc1nccs1)[C@H]1[C@H](CO)[C@H]2Cn3c(cccc3=O)[C@@H]1N2C(=O)C1CCCCC1`?
AF4-AF9 inh: -0.2; GSIS activator: 3.2; E-sel inducer: -0.3; rRNA inh HTS: 1.4; RAD52 anneal inh: -15.5

What do the screens show for `O=C(Nc1nnc(S(=O)(=O)N2CCCCCC2)s1)c1ccc(Cl)cc1`?
AF4-AF9 inh: 1.3; GSIS activator: 12.2; RAD54 branch: 8.0; rRNA inh HTS: 1.4; RAD52 anneal inh: -11.5

How did O=C(C[C@H]1CC[C@H](NC(=O)Nc2ccccc2F)[C@H](CO)O1)NCc1ccc(-c2ccccc2)cc1 do in these assays?
AF4-AF9 inh: -7.4; GSIS activator: 10.5; E-sel inducer: 0.4; rRNA inh HTS: -19.9*; RAD52 anneal inh: 3.0; AID977621: -6.52; AID977628: inconclusive

How did CCc1nnc(NS(=O)(=O)c2ccc(NC(=O)c3cccc(Cl)c3)cc2)s1 do in these assays?
AF4-AF9 inh: -0.8; GSIS activator: 8.8; E-sel inducer: 4.7; rRNA inh HTS: -17.2*; RAD52 anneal inh: 0.4; AID977621: inconclusive; AID977628: inconclusive

How did Cc1cc(C)cc(NC(=O)c2cc(Cl)sc2Cl)c1 do in these assays?
GSIS activator: -9.9

Results for Cc1c(CCOC(=O)C23CC4CC(CC(C4)C2)C3)sc[n+]1Cc1ccccc1 ?
AF4-AF9 inh: 2.4; GSIS activator: 10.9; RAD54 branch: -2.1; rRNA inh HTS: -27.2*; RAD52 anneal inh: -8.6; AID977621: -1.89; AID977628: 2.81

How did C[C@@H]1CN([C@@H](C)CO)S(=O)(=O)c2ccc(Br)cc2O[C@H]1CN(C)C(=O)c1ccccc1 do in these assays?
AF4-AF9 inh: 0.8; GSIS activator: -9.5; E-sel inducer: 5.5; RAD54 branch: 5.4; rRNA inh HTS: -18.4*!; RAD52 anneal inh: -15.7; AID977621: 5.34; AID977628: -5.03

Results for CC(=O)NC12CC3CC(C1)CC(C(=O)OCC(=O)Nc1c(F)cccc1F)(C3)C2 ?
AF4-AF9 inh: -0.8; GSIS activator: 3.0; RAD54 branch: 3.4; rRNA inh HTS: 2.0; RAD52 anneal inh: -2.9

Results for O=C(NCc1ccccc1)C(c1ccccc1F)n1c(=O)c(-c2ccccc2)nc2ccccc21 (stereo unspecified) ?
GSIS activator: -1.3; E-sel inducer: -0.1; RAD52 anneal inh: 0.5

How did COc1ccc(-c2cc(C(=O)O)nc3ccc4ccccc4c23)cc1OC do in these assays?
AF4-AF9 inh: 0.7; GSIS activator: -1.6; E-sel inducer: 0.9; rRNA inh HTS: -28.9*; RAD52 anneal inh: -11.2; AID977621: -16.5

Results for COc1ccc2c3c([nH]c2c1)[C@H](CO)N(Cc1ccccc1)CC31CN(S(C)(=O)=O)C1 ?
GSIS activator: 13.5; rRNA inh HTS: 0.0

How did C[C@H](NC(=O)[C@@H]1[C@@H](CO)[C@@H]2Cn3c(cccc3=O)[C@H]1N2Cc1ccncc1)c1ccccc1 do in these assays?
AF4-AF9 inh: -0.8; GSIS activator: 29.3; E-sel inducer: -0.1; RAD54 branch: 6.6; rRNA inh HTS: 0.8; RAD52 anneal inh: 0.3
